Data: ChEMBL document CHEMBL1157765, “Synthesis of DOTA-conjugated multimeric [Tyr3]octreotide peptides via a combination of Cu(I)-catalyzed "click" cycloaddition and thio acid/sulfonyl azide "sulfo-click" amidation and their in vivo evaluation” (J Med Chem, 2010)

Experiments:
[1] = biological target: Somatostatin receptor type 2 (Rattus norvegicus, UniProt P30680); assay: Displacement of [111In]DOTA0,Tyr3]octreotide from SSTR2 receptor in rat AR42J cells; assay type: cell-based, AR-42J
How it was run: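 AR42J cells (DMEM, 10% FCS, 37 °C, 5% CO₂) seeded 8 × 10⁵/well and grown to confluence, washed with DMEM + 0.1% BSA. Incubated 3 h at 37 °C with [¹¹¹In-DOTA⁰,Tyr³]octreotide tracer (40 000 dpm) and unlabeled peptide at 0.1-300 nM. Washed twice; cell-bound activity γ-counted. IC₅₀ from fitted sigmoidal displacement curves with 95% CI.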

[2] = Octanol-water partition coefficient, log D at pH 7.4; assay type: physicochemical
How it was run: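 ¹¹¹In-labeled conjugate (~148 kBq) in PBS pH 7.4 mixed 1:1 with n-octanol and shaken 2 min. Phases separated by centrifugation (5 min, 250g); triplicate aliquots of each layer γ-counted. log D = log₁₀(octanol counts/aqueous counts), from at least two independent experiments.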

Blood [3] = assay: Biodistribution in blood of BALB/c mouse bearing rat AR42J cells at 0.37 MBq, iv after 2 hrs; assay type: ADME, organism-based, AR-42J; conditions: in vivo
How it was run: (§1)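 AR42J tumor grown in right flank of male BALB/c nude mice (20-25 g, 6-8 weeks) by sc injection of 5 × 10⁶ cells; used after ~2 weeks at 4-6 mm diameter. Groups of five received 0.37 MBq (0.1 μg) ¹¹¹In-DOTA conjugate iv via tail vein (labeled in 0.25 M NH₄OAc pH 5.5, 95 °C, 15 min). Tissues dissected at 2, 6 or 24 h, weighed, γ-counted against 1% injected-activity standards; %ID/g, mean ± SD.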

[4] = Biodistribution in tumor of BALB/c mouse bearing rat AR42J cells at 0.37 MBq, iv after 2 hrs; assay type: ADME, organism-based, Neoplasm, AR-42J; conditions: in vivo; how it was run: as §1
Pancreas [5] = assay: Biodistribution in pancreas of BALB/c mouse bearing rat AR42J cells at 0.37 MBq, iv after 2 hrs; assay type: ADME, organism-based, AR-42J; conditions: in vivo; how it was run: as §1
[6] = Biodistribution in adrenal gland of BALB/c mouse bearing rat AR42J cells at 0.37 MBq, iv after 2 hrs; assay type: ADME, organism-based, AR-42J; conditions: in vivo; how it was run: as §1
Kidney [7] = assay: Biodistribution in kidney of BALB/c mouse bearing rat AR42J cells at 0.37 MBq, iv after 2 hrs; assay type: ADME, organism-based, AR-42J; conditions: in vivo; how it was run: as §1
Liver [8] = assay: Biodistribution in liver of BALB/c mouse bearing rat AR42J cells at 0.37 MBq, iv after 2 hrs; assay type: ADME, organism-based, AR-42J; conditions: in vivo; how it was run: as §1
Stomach [9] = assay: Biodistribution in stomach of BALB/c mouse bearing rat AR42J cells at 0.37 MBq, iv after 2 hrs; assay type: ADME, organism-based, AR-42J; conditions: in vivo; how it was run: as §1
Blood [10] = assay: Biodistribution in blood of BALB/c mouse bearing rat AR42J cells at 0.37 MBq, iv after 6 hrs; assay type: ADME, organism-based, AR-42J; conditions: in vivo; how it was run: as §1
[11] = Biodistribution in tumor of BALB/c mouse bearing rat AR42J cells at 0.37 MBq, iv after 6 hrs; assay type: ADME, organism-based, Neoplasm, AR-42J; conditions: in vivo; how it was run: as §1
Pancreas [12] = assay: Biodistribution in pancreas of BALB/c mouse bearing rat AR42J cells at 0.37 MBq, iv after 6 hrs; assay type: ADME, organism-based, AR-42J; conditions: in vivo; how it was run: as §1
[13] = Biodistribution in adrenal gland of BALB/c mouse bearing rat AR42J cells at 0.37 MBq, iv after 6 hrs; assay type: ADME, organism-based, AR-42J; conditions: in vivo; how it was run: as §1
Kidney [14] = assay: Biodistribution in kidney of BALB/c mouse bearing rat AR42J cells at 0.37 MBq, iv after 6 hrs; assay type: ADME, organism-based, AR-42J; conditions: in vivo; how it was run: as §1
Liver [15] = assay: Biodistribution in liver of BALB/c mouse bearing rat AR42J cells at 0.37 MBq, iv after 6 hrs; assay type: ADME, organism-based, AR-42J; conditions: in vivo; how it was run: as §1
Stomach [16] = assay: Biodistribution in stomach of BALB/c mouse bearing rat AR42J cells at 0.37 MBq, iv after 6 hrs; assay type: ADME, organism-based, AR-42J; conditions: in vivo; how it was run: as §1
Blood [17] = assay: Biodistribution in blood of BALB/c mouse bearing rat AR42J cells at 0.37 MBq, iv after 24 hrs; assay type: ADME, organism-based, AR-42J; conditions: in vivo; how it was run: as §1
[18] = Biodistribution in tumor of BALB/c mouse bearing rat AR42J cells at 0.37 MBq, iv after 24 hrs; assay type: ADME, organism-based, Neoplasm, AR-42J; conditions: in vivo; how it was run: as §1
Pancreas [19] = assay: Biodistribution in pancreas of BALB/c mouse bearing rat AR42J cells at 0.37 MBq, iv after 24 hrs; assay type: ADME, organism-based, AR-42J; conditions: in vivo; how it was run: as §1
[20] = Biodistribution in adrenal gland of BALB/c mouse bearing rat AR42J cells at 0.37 MBq, iv after 24 hrs; assay type: ADME, organism-based, AR-42J; conditions: in vivo; how it was run: as §1
Kidney [21] = assay: Biodistribution in kidney of BALB/c mouse bearing rat AR42J cells at 0.37 MBq, iv after 24 hrs; assay type: ADME, organism-based, AR-42J; conditions: in vivo; how it was run: as §1
Liver [22] = assay: Biodistribution in liver of BALB/c mouse bearing rat AR42J cells at 0.37 MBq, iv after 24 hrs; assay type: ADME, organism-based, AR-42J; conditions: in vivo; how it was run: as §1
Stomach [23] = assay: Biodistribution in stomach of BALB/c mouse bearing rat AR42J cells at 0.37 MBq, iv after 24 hrs; assay type: ADME, organism-based, AR-42J; conditions: in vivo; how it was run: as §1
Blood [24] = assay: Biodistribution in blood of BALB/c mouse bearing rat AR42J cells at 0.37 MBq, iv after 2 hrs under cold condition; assay type: ADME, organism-based, AR-42J; conditions: in vivo
How it was run: (§2)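 Receptor block: groups of three AR42J tumor-bearing male BALB/c nude mice co-injected iv via tail vein with 0.37 MBq (0.1 μg) ¹¹¹In-DOTA conjugate plus 50 μg octreotide. Killed by CO₂/O₂ at 2 h; blood, tumor and tissues dissected, weighed and γ-counted against 1% injected-activity standards; %ID/g reported as mean ± SD.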

[25] = Biodistribution in tumor of BALB/c mouse bearing rat AR42J cells at 0.37 MBq, iv after 2 hrs under cold condition; assay type: ADME, organism-based, Neoplasm, AR-42J; conditions: in vivo; how it was run: as §2
Pancreas [26] = assay: Biodistribution in pancreas of BALB/c mouse bearing rat AR42J cells at 0.37 MBq, iv after 2 hrs under cold condition; assay type: ADME, organism-based, AR-42J; conditions: in vivo; how it was run: as §2
[27] = Biodistribution in adrenal gland of BALB/c mouse bearing rat AR42J cells at 0.37 MBq, iv after 2 hrs under cold condition; assay type: ADME, organism-based, AR-42J; conditions: in vivo; how it was run: as §2
Kidney [28] = assay: Biodistribution in kidney of BALB/c mouse bearing rat AR42J cells at 0.37 MBq, iv after 2 hrs under cold condition; assay type: ADME, organism-based, AR-42J; conditions: in vivo; how it was run: as §2
Liver [29] = assay: Biodistribution in liver of BALB/c mouse bearing rat AR42J cells at 0.37 MBq, iv after 2 hrs under cold condition; assay type: ADME, organism-based, AR-42J; conditions: in vivo; how it was run: as §2
Stomach [30] = assay: Biodistribution in stomach of BALB/c mouse bearing rat AR42J cells at 0.37 MBq, iv after 2 hrs under cold condition; assay type: ADME, organism-based, AR-42J; conditions: in vivo; how it was run: as §2

Sequence of Somatostatin receptor type 2 (P30680 whole entry): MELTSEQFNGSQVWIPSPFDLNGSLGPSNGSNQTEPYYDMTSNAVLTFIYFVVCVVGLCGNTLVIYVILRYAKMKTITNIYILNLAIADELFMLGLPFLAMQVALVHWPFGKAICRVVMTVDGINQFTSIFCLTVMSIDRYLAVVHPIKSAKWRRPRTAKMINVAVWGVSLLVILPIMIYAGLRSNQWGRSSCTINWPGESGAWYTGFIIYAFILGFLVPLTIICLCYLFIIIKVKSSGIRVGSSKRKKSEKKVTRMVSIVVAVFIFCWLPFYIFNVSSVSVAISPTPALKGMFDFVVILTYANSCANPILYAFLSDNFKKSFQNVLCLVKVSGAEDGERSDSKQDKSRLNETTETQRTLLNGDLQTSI

Row | Structure (SMILES) | IC50 [1] [nM] | logD [2] | Drug uptake (Blood [3]) [% ID/g] | Drug uptake [4] [% ID/g] | Drug uptake (Pancreas [5]) [% ID/g] | Drug uptake [6] [% ID/g] | Drug uptake (Kidney [7]) [% ID/g] | Drug uptake (Liver [8]) [% ID/g] | Drug uptake (Stomach [9]) [% ID/g] | Drug uptake (Blood [10]) [% ID/g] | Drug uptake [11] [% ID/g] | Drug uptake (Pancreas [12]) [% ID/g] | Drug uptake [13] [% ID/g] | Drug uptake (Kidney [14]) [% ID/g] | Drug uptake (Liver [15]) [% ID/g] | Drug uptake (Stomach [16]) [% ID/g] | Drug uptake (Blood [17]) [% ID/g] | Drug uptake [18] [% ID/g] | Drug uptake (Pancreas [19]) [% ID/g] | Drug uptake [20] [% ID/g] | further results
1 | C[C@@H](O)[C@@H]1NC(=O)[C@H](CCCCN)NC(=O)[C@@H](Cc2c[nH]c3ccccc23)NC(=O)[C@H](Cc2ccc(O)cc2)NC(=O)[C@@H](NC(=O)[C@@H](Cc2ccccc2)NC(=O)CCCCCn2cc(COc3cccc(C(=O)NS(=O)(=O)CCNC(=O)CN4CCN(CC(=O)O)CCN(CC(=O)O)CCN(CC(=O)O)CC4)c3)nn2)CSSC[C@@H](C(=O)N[C@H](CO)[C@@H](C)O)NC1=O | 1.32 | -2.2 | 0.27 | 42.33 | 2.92 | 1.86 | 54.19 | 0.52 | 7.54 | 0.13 | 21.32 | 0.63 | 0.78 | 10.96 | 0.22 | 6.11 | 0.04 | 10.75 | 0.17 | 0.63 | Drug uptake (Kidney [21]): 2.53 % ID/g; Drug uptake (Liver [22]): 0.09 % ID/g; Drug uptake (Stomach [23]): 2.83 % ID/g; Drug uptake (Blood [24]): 3.46 % ID/g; Drug uptake [25]: 4.82 % ID/g; Drug uptake (Pancreas [26]): 1.07 % ID/g; Drug uptake [27]: 2.38 % ID/g; Drug uptake (Kidney [28]): 62.74 % ID/g; Drug uptake (Liver [29]): 3.61 % ID/g; Drug uptake (Stomach [30]): 2.16 % ID/g
2 | C[C@@H](O)[C@@H]1NC(=O)[C@H](CCCCN)NC(=O)[C@@H](Cc2c[nH]c3ccccc23)NC(=O)[C@H](Cc2ccc(O)cc2)NC(=O)[C@@H](NC(=O)[C@@H](Cc2ccccc2)NC(=O)CCCCCn2cc(COc3cc(OCc4cn(CCCCCC(=O)N[C@H](Cc5ccccc5)C(=O)N[C@H]5CSSC[C@@H](C(=O)N[C@H](CO)[C@@H](C)O)NC(=O)[C@H]([C@@H](C)O)NC(=O)[C@H](CCCCN)NC(=O)[C@@H](Cc6c[nH]c7ccccc67)NC(=O)[C@H](Cc6ccc(O)cc6)NC5=O)nn4)cc(C(=O)NS(=O)(=O)CCNC(=O)CN4CCN(CC(=O)O)CCN(CC(=O)O)CCN(CC(=O)O)CC4)c3)nn2)CSSC[C@@H](C(=O)N[C@H](CO)[C@@H](C)O)NC1=O | 2.45 | -1.79 | 1.52 | 25.31 | 2.96 | 2.69 | 92.2 | 18.67 | 10.21 | 0.86 | 30.91 | 1.69 | 2.49 | 65.61 | 14.92 | 7.78 | 0.17 | 12.14 | 0.36 | 1.27 | Drug uptake (Kidney [21]): 11.74 % ID/g; Drug uptake (Liver [22]): 5.54 % ID/g; Drug uptake (Stomach [23]): 2.97 % ID/g; Drug uptake (Blood [24]): 2.31 % ID/g; Drug uptake [25]: 5.55 % ID/g; Drug uptake (Pancreas [26]): 1.18 % ID/g; Drug uptake [27]: 1.56 % ID/g; Drug uptake (Kidney [28]): 57.78 % ID/g; Drug uptake (Liver [29]): 22.67 % ID/g; Drug uptake (Stomach [30]): 3.46 % ID/g
